Experimental data as given in ChEMBL document CHEMBL5029146, “Single Diastereomers of the Clinical Anticancer ProTide Agents NUC-1031 and NUC-3373 Preferentially Target Cancer Stem Cells In Vitro” (J Med Chem, 2021).
Active and inactive are the calls of the source. The calls are words filed in the database; no cut-off is given here.

What was measured:
KG-1a [1] = assay: Cytotoxicity against human KG-1a cells assessed as cell death incubated for 72 hrs by flow cytometry based Annexin V/7-AAD assay; format: functional
How it was run: (§1)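 Cell suspensions from confluent flasks (10^5 cells per well) exposed 72 h at 37°C, humidified 5% CO2, to compound over experimentally set concentration ranges, with drug-free controls. Cells harvested by centrifugation, Annexin V/7-AAD flow cytometry. Triplicate experiments; LC50 by non-linear regression of sigmoidal dose-response curves, mean ± SEM.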

HT-29 [2] = assay: Cytotoxicity against human HT-29 cells assessed as cell death incubated for 72 hrs by flow cytometry based Annexin V/7-AAD assay; format: functional; details: read-out: LC50 (the source's name); how it was run: as §1
LNCaP = assay: Cytotoxicity against human LNCaP cells assessed as cell death incubated for 72 hrs by flow cytometry based Annexin V/7-AAD assay; format: functional; details: read-out: LC50 (the source's name); how it was run: as §1
BXPC-3 = assay: Cytotoxicity against human BXPC-3 cells assessed as cell death incubated for 72 hrs by MTS assay; format: functional; details: read-out: LC50 (the source's name)
How it was run: (§2)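 Contracted MTS viability test (BxPC-3, MIA PaCa-2, HT-29, SW620), cells plated the day before dosing. 72 h exposure to 9 serial 3.16-fold dilutions, highest 198 μM, then MTS for 4 h at 37°C and absorbance read. Run in duplicate; LC50 (concentration giving 50% cell death) taken from curve fit as mean.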

MIA PaCa-2 = assay: Cytotoxicity against human MIA PaCa-2 cells assessed as cell death incubated for 72 hrs by MTS assay; format: functional; details: read-out: LC50 (the source's name); how it was run: as §2
KG-1a [3] = assay: Cytotoxicity against human KG-1a cells assessed as reduction in leukemic stem cells fraction >= 0.25 uM measured after 48 hrs by FACS assay; format: functional, cell-based; details: dose microM >=0.25, time 48.0 hrs
[4] = Stability in human plasma assessed as half life; format: ADME, cell-free; details: time <=24 hrs
KG-1a [5] = assay: Cytotoxicity against human KG-1a cells assessed as viable cells at 0.25 uM for 48 hrs by FITC-PE analysis (reference value: 3.9 to 4%); format: functional
How it was run: (§3)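 KG1a AML cells were kept in RPMI with 20% foetal calf serum and penicillin/streptomycin, then exposed to a wide concentration range of each nucleoside or ProTide. Cells were stained with anti-CD34 (FITC) and anti-CD38 (PE) and read by flow cytometry. The CD34⁺/CD38⁻ stem-cell subset was expressed as a percentage of viable cells. Results are the mean ±SEM of five independent experiments.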

KG-1a [6] = assay: Cytotoxicity against human KG-1a cells assessed as viable cells at 0.5 uM for 48 hrs by FITC-PE analysis (reference value: 3.9%); format: functional; how it was run: as §3
[7] = Drug uptake in human KG-1a cell leukemic stem cells fraction assessed as intracellular accumulation at 1 uM treated for 1 hr by mass spectrometry analysis; format: ADME
How it was run: (§4)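 KG1a cells (5×10^6, DMEM + 10% FCS) exposed to 1 μM compound for 1 h, harvested, then FACS-sorted into CD34+/CD38− LSC and CD34+/CD38+ bulk fractions. Pellets lysed; intracellular triphosphate quantified by mass spectrometry against a nucleoside standard curve. Five independent experiments in triplicate, mean ± SEM.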

[8] = Drug uptake in human KG-1a cell bulk tumor fraction assessed as intracellular accumulation at 1 uM treated for 1 hr by mass spectrometry analysis; format: ADME; how it was run: as §4
KG-1a [9] = assay: Cytotoxicity against human KG-1a cells assessed as viable cells at 1 uM for 48 hrs by FITC-PE analysis (reference value: 3.9 to 4%); format: functional; how it was run: as §3
KG-1a [10] = assay: Cytotoxicity against human KG-1a cells assessed as reduction in leukemic stem cells fraction up to 2.5 uM measured after 48 hrs by FACS assay; format: functional, cell-based; details: dose microM <=2.5, time 48.0 hrs; how it was run: as §3
KG-1a [11] = assay: Cytotoxicity against human KG-1a cells assessed as reduction in leukemic stem cells fraction at >= 0.07 uM after 48 hrs by FACS assay; format: functional, cell-based; details: dose microM >=0.07, time 48.0 hrs; how it was run: as §3
HT-29 [12] = assay: Potency index, ratio of 5-FU LC50 to test compound LC50 for human HT-29 cells for 72 hrs by flow cytometry using Annexin V/7-AAD assay; format: functional
How it was run: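 Annexin V/7-AAD flow cytometry after 72 h exposure at 37°C, 5% CO2, drug-free controls included, triplicate. LC50 by non-linear regression. Index is reference nucleoside LC50 (5-FU for HT-29, FUDR for KG1a) divided by test compound LC50.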

MDA-MB-231 = assay: Cytotoxicity against human MDA-MB-231 cells incubated for 72 hrs by flow cytometry using Annexin V/7-AAD assay; format: functional; details: 72 h, read-out: LC50 (the source's name); how it was run: as §1
HCT-116 = assay: Cytotoxicity against human HCT-116 cells assessed as cell death incubated for 72 hrs by flow cytometry based Annexin V/7-AAD assay; format: functional; details: 72 h, read-out: LC50 (the source's name); how it was run: as §1
SW-620 = assay: Cytotoxicity against human SW-620 cells assessed as cell death incubated for 72 hrs by MTS assay; format: functional; details: 72 h, read-out: LC50 (the source's name); how it was run: as §2
[13] = Metabolic stability in cryopreserved human hepatocytes assessed as half life at 1 uM for 60 mins by HPLC-MS/MS analysis; format: ADME, cell-based, Hepatocyte; details: hepatocytes, 1 h, 1 µM
How it was run: (§5)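 Pooled cryopreserved human hepatocytes thawed, washed and resuspended in Krebs-Henseleit buffer pH 7.3. Compound at 1 μM final, incubated 0 and 60 min at 37°C/5% CO2. Quenched with acetonitrile, centrifuged; supernatant analysed by HPLC-MS/MS.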

[14] = Metabolic stability in cryopreserved human hepatocytes assessed as parent compound remaining at 1 uM for 60 mins by HPLC-MS/MS analysis; format: ADME, cell-based, Hepatocyte; details: hepatocytes, 1 h, 1 µM; how it was run: as §5
[15] = Prodrug activation assessed as carboxypeptidase Y-mediated metabolite A release measured within 10 mins by NMR analysis; format: ADME; details: saccharomyces cerevisiae
How it was run: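 ProTide (3.5 mg) in acetone-d6 with Trizma buffer pH 7.6. Control 31P NMR taken, then carboxypeptidase Y (0.1 mg in Trizma) added. 31P NMR spectra (202 MHz, 25°C) collected with 64 scans every 7 min. Parent and metabolite A/C fractions followed by peak integration over time.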

Row | Structure (SMILES) | LC50 (KG-1a [1]) [nM] | CC50 (HT-29 [2]; Homo sapiens, HT-29, 72 h) [nM] | CC50 (LNCaP) [nM] | CC50 (BXPC-3) [nM] | CC50 (MIA PaCa-2) [nM] | Activity (KG-1a [5]) [%] | Activity (KG-1a [6]) [%] | Activity (KG-1a [9]) [%] | also measured
1 | C[C@H](N[P@](=O)(OC[C@H]1O[C@@H](n2ccc(N)nc2=O)C(F)(F)[C@@H]1O)Oc1ccccc1)C(=O)OCc1ccccc1 | 310 | 1500 | 2600 | 2440 | 30 |  |  |  | Activity (KG-1a [3]): Active
2 | C[C@H](NP(=O)(OC[C@H]1O[C@@H](n2ccc(N)nc2=O)C(F)(F)[C@@H]1O)Oc1ccccc1)C(=O)OCc1ccccc1 (stereo partly specified) [FOSGEMCITABINE PALABENAMIDE] | 280 | 1300 | 3100 | 2290 | 100 | 2.7 | 2.5 | 1.9 | half-life [4]: 8.3 h; Drug uptake [7]: Active; Drug uptake [8]: Active
3 | Nc1ccn([C@@H]2O[C@H](CO)[C@@H](O)C2(F)F)c(=O)n1 [GEMCITABINE] | 1800 | 700 | 2800 | 740 | 10 | 4.1 | 3.9 | 3.8 | Activity (KG-1a [10]): inactive
4 | C[C@H](NP(=O)(OC[C@H]1O[C@@H](n2cc(F)c(=O)[nH]c2=O)C[C@@H]1O)Oc1cccc2ccccc12)C(=O)OCc1ccccc1 (stereo in doubt; form 2) |  |  |  |  |  |  |  |  | Activity (KG-1a [11]): Active
5 | C[C@H](NP(=O)(OC[C@H]1O[C@@H](n2cc(F)c(=O)[nH]c2=O)C[C@@H]1O)Oc1cccc2ccccc12)C(=O)OCc1ccccc1 (stereo in doubt; form 2) [FOSIFLOXURIDINE NAFALBENAMIDE] |  |  |  |  |  |  |  |  | RatioLC50 (HT-29 [12]): 13; LC50 (KG-1a [1]; 72 h): 52 nM; CC50 (MDA-MB-231): 3600 nM; CC50 (HCT-116): 4300 nM; CC50 (HT-29 [2]; 72 h): 2100 nM; CC50 (SW-620): 2370 nM; t1/2 [13]: 0.883 h; Stability [14]: 40%; Drug metabolism [15]: Metabolite_Detected
